{"source": "paper PMC4019989", "about": "(Clinical cancer research : an official journal of the …, 2009)", "key": {"Plasma pharmacokinetics": {"assay": "Plasma pharmacokinetics", "type": "in vivo, human", "conditions": "for AUCinf, Mean: included C0; for AUClast, Mean: includes C0; for half-life / C0 / Cmax / Tmax / clearance: human, plasma, iv", "how_it_was_run": "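Drug went in as an i.v. push over 1–2 min. Cycle 1 blood was drawn predose and at 5, 15, 30 min and 1, 2, 4 h postdose, plus predose and 30 min postdose on cycle 1 day 5 and day 1 of cycles 2 and 3. Plasma was assayed by validated LC/MS (lower limit of detection 0.10 μg/mL). Parameters came from pharmacokinetic analysis and modelling.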"}, "[1]": {"system": "20S chymotrypsin-like proteasome activity", "type": "in vivo, human", "how_it_was_run": "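Chymotrypsin-like proteasome activity in patient whole blood and PBMCs, read with a fluorogenic substrate. Samples: cycle 1 day 1 predose, 1 and 24 h postdose; predose and 1 h postdose on cycle 1 day 5 and day 1 of cycles 2 and 3. Dosing was i.v. push days 1–5 with 9-d rest. Percent activity is each sample's specific activity relative to cycle 1 day 1 predose. Mean ± SEM.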"}, "[2]": {"conditions": "11 mg/m^2 i.v. push, n = 2, plasma"}, "[3]": {"conditions": "15 mg/m^2 i.v. push, n = 5, plasma"}, "[4]": {"conditions": "20 mg/m^2 i.v. push, n = 4, plasma"}}, "data": [{"molecule": "CC(C)C[C@H](NC(=O)[C@H](CCc1ccccc1)NC(=O)CN1CCOCC1)C(=O)N[C@@H](Cc1ccccc1)C(=O)N[C@@H](CC(C)C)C(=O)[C@@]1(C)CO1", "note": "[carfilzomib]", "values": [{"measurement": "AUCinf, Mean", "setting": "Plasma pharmacokinetics; [2]", "result": "4,463 g·mL/h"}, {"measurement": "AUClast, Mean", "setting": "Plasma pharmacokinetics; [2]", "result": "4,457 ng·mL/h"}, {"measurement": "AUCinf, Mean", "setting": "Plasma pharmacokinetics; [3]", "result": "9,760 g·mL/h"}, {"measurement": "AUClast, Mean", "setting": "Plasma pharmacokinetics; [3]", "result": "9,728 ng·mL/h"}, {"measurement": "AUCinf, Mean", "setting": "Plasma pharmacokinetics; [4]", "result": "23,660 g·mL/h"}, {"measurement": "AUClast, Mean", "setting": "Plasma pharmacokinetics; [4]", "result": "23,123 ng·mL/h"}, {"measurement": "half-life", "setting": "Plasma pharmacokinetics", "result": "< 30", "unit": "min"}, {"measurement": "C0", "setting": "Plasma pharmacokinetics; 11 mg/m2", "result": 762, "unit": "ng/mL"}, {"measurement": "Cmax", "setting": "Plasma pharmacokinetics; 11 mg/m2", "result": 90.2, "unit": "ng/mL"}, {"measurement": "Tmax", "setting": "Plasma pharmacokinetics; 11 mg/m2", "result": 9, "unit": "min"}, {"measurement": "clearance", "setting": "Plasma pharmacokinetics; 11 mg/m2", "result": 5060, "unit": "mL/min"}, {"measurement": "half-life", "setting": "Plasma pharmacokinetics; 11 mg/m2", "result": 25.3, "unit": "min"}, {"measurement": "C0", "setting": "Plasma pharmacokinetics; 15 mg/m2", "result": 2120, "unit": "ng/mL"}, {"measurement": "Cmax", "setting": "Plasma pharmacokinetics; 15 mg/m2", "result": 326, "unit": "ng/mL"}, {"measurement": "Tmax", "setting": "Plasma pharmacokinetics; 15 mg/m2", "result": 5.8, "unit": "min"}, {"measurement": "clearance", "setting": "Plasma pharmacokinetics; 15 mg/m2", "result": 7050, "unit": "mL/min"}, {"measurement": "half-life", "setting": "Plasma pharmacokinetics; 15 mg/m2", "result": 28.9, "unit": "min"}, {"measurement": "C0", "setting": "Plasma pharmacokinetics; 20 mg/m2", "result": 5450, "unit": "ng/mL"}, {"measurement": "Cmax", "setting": "Plasma pharmacokinetics; 20 mg/m2", "result": 683, "unit": "ng/mL"}, {"measurement": "Tmax", "setting": "Plasma pharmacokinetics; 20 mg/m2", "result": 6, "unit": "min"}, {"measurement": "clearance", "setting": "Plasma pharmacokinetics; 20 mg/m2", "result": 4130, "unit": "mL/min"}, {"measurement": "half-life", "setting": "Plasma pharmacokinetics; 20 mg/m2", "result": 17.1, "unit": "min"}, {"measurement": "clearance (in words)", "setting": "Plasma pharmacokinetics; patients, i.v. push", "result": "higher than liver blood flow"}, {"measurement": "Recovery of proteasome activity in PBMCs", "setting": "[1]; during the 9-day rest period", "result": "generally returned to baseline"}, {"measurement": "Recovery of proteasome activity in whole blood", "setting": "[1]; during the 9-day rest period", "result": "only partially recovered"}, {"measurement": "Proteasome inhibition after a single dose", "setting": "[1]; whole blood and PBMCs, dose levels of 15 mg/m^2 and higher, 1 hour after dosing on day 1", "result": "> 75", "unit": "%"}, {"measurement": "Proteasome inhibition after the fifth consecutive day of dosing", "setting": "[1]; whole blood and PBMCs, highest dose groups, 1 h after the fifth dose", "result": "> 90", "unit": "%"}]}]}
